Data published in ChEMBL document CHEMBL1141306, “ES-242 derivatives and cycloheptapeptides from Cordyceps sp. strains BCC 16173 and BCC 16176” (J Nat Prod, 2007).
Non-standard residues stand in square brackets, D forms with d. Residues, ends and D or L forms follow the SMILES beside them. NMeY = CN[C@@H](Cc1ccc(O)cc1)C(=O)O; dNMeF = CN[C@H](Cc1ccccc1)C(=O)O; Sar = CNCC(=O)O

Experiments:
Plasmodium falciparum [1] = test: Antimalarial activity against multidrug-resistant Plasmodium falciparum K1 at 10 ug/mL; type: functional
Procedure, shortened: (§1)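 Multidrug-resistant P. falciparum K1 cultures assayed by microculture radioisotope technique (Desjardins method). IC50 determined, and percent inhibition measured at a single concentration of 10 µg/mL.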

Plasmodium falciparum [2] = test: Antimalarial activity against multidrug-resistant Plasmodium falciparum K1; type: functional, organism-based; procedure, shortened: as §1
KB = test: Cytotoxicity against human KB cells; type: functional, cell-based
Procedure, shortened: (§2)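 Colorimetric cytotoxicity assay on KB (oral epidermoid carcinoma), BC (breast cancer), NCI-H187 (small cell lung cancer) and Vero (African green monkey kidney fibroblast) cells. Values reported as IC50 (µM).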

Vero = test: Cytotoxicity against african green monkey Vero cells; type: cell-based; conditions: Chlorocebus sabaeus; procedure, shortened: as §2
NCI-H187 = test: Cytotoxicity against human NCI-H187 cells; type: functional, cell-based; procedure, shortened: as §2
[3] = Cytotoxicity against human BC cells; type: functional, cell-based; procedure, shortened: as §2

Row | SMILES | inhibition at 10 µg/mL (Plasmodium falciparum [1]) [%] | IC50 (Plasmodium falciparum [2]) [µM] | further results
1 | COc1cc(OC)c2c(O)c3c(c(-c4c5c(c(O)c6c(OC)cc(O)cc46)CO[C@@H](C)[C@H]5O)c2c1)[C@H](O)[C@H](C)OC3 | < 50 |  | 
2 | COc1cc(OC)c2c(O)c3c(c(-c4c(O)cc(OC)c5c(O)c6c(cc45)[C@H](O)[C@H](C)OC6)c2c1)[C@H](O)[C@H](C)OC3 |  | 3.3 | 
3 | COc1cc(OC)c2c(O)c3c(c(-c4c5c(c(O)c6c(OC)cc(OC)cc46)CO[C@@H](C)[C@H]5OC(C)=O)c2c1)[C@H](OC(C)=O)[C@H](C)OC3 |  | 3.3 | 
4 | COc1cc(OC)c2c(O)c3c(c(-c4c5c(c(O)c6c(OC)cc(O)cc46)CO[C@@H](C)[C@H]5OC(C)=O)c2c1)[C@H](OC(C)=O)[C@H](C)OC3 | < 50 |  | 
5 | COc1cc(OC)c2c(O)c3c(c(-c4c5c(c(O)c6c(OC)cc(OC)cc46)CO[C@@H](C)[C@H]5O)c2c1)[C@H](O)[C@H](C)OC3 | < 50 | 8.1 | 
6 | COc1cc(OC)c2c(O)c3c(c(-c4c(OC)cc(OC)c5c(O)c6c(cc45)[C@H](O)[C@H](C)OC6)c2c1)[C@H](O)[C@H](C)OC3 | < 50 | 12 | 
7 | CC[C@H](C)[C@@H]1NC(=O)[C@H](Cc2ccc(O)cc2)N(C)C(=O)[C@H](Cc2ccccc2)NC(=O)CN(C)C(=O)[C@@H]2CCCN2C(=O)[C@@H](Cc2ccccc2)N(C)C(=O)[C@H](CC(C)C)NC1=O [CORDYHEPTAPEPTIDE A] (cyclo(F[NMeY]IL[dNMeF]P[Sar])) |  | 3.8 | IC50 (KB): 0.78 µM; IC50 (Vero): 14 µM; IC50 (NCI-H187): 0.18 µM; IC50 [3]: 0.2 µM
